Measured values pooled from the literature.
Target: Prostaglandin G/H synthase 2 (PTGS2, Homo sapiens, UniProt P35354)
Read-out: enzyme activity
Mode: inhibitor
Sequence (P35354 18-604, as in one of the studies): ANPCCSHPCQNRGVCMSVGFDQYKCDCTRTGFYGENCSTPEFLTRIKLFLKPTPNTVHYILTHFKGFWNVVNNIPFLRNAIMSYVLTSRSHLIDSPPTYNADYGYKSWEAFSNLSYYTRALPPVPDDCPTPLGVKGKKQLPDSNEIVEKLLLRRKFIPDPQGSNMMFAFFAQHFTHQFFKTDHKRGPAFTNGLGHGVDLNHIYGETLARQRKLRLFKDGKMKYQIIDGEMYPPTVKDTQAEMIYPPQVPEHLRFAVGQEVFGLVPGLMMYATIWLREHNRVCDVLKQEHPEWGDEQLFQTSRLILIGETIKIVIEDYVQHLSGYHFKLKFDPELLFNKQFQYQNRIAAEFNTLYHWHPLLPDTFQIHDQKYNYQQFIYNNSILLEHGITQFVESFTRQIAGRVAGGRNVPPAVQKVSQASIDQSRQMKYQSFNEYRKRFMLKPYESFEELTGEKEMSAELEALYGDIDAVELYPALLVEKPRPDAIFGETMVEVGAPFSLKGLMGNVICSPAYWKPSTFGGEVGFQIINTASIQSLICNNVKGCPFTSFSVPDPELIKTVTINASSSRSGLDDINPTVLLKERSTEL

Compound | method | IC50 [nM]
Cc1cccc2nc(-c3ccc(S(C)(=O)=O)cc3)c(Nc3ccc(F)cc3)n12 | – | 80
CC1=NN(c2cccc(Cl)c2)C(=O)/C1=C\c1cn(-c2nc(N3CCCCC3)nc(N3CCOCC3)n2)c2ccccc12 | – | 50
CS(=O)(=O)c1ccc(-c2ncccc2-c2nc3ccccc3s2)cc1 | absorbance | 860
COc1cc([C@H]2OC[C@H]3[C@@H]2CO[C@@H]3c2cc(OC)c(O)c(OC)c2)cc(OC)c1O | absorbance | 2490
CS(=O)(=O)c1ccc(-n2cc(C=N/N=c3\[nH]c(-c4ccc(Br)cc4)cs3)c(-c3ccc([N+](=O)[O-])cc3)n2)cc1 | – | 27800
CS(=O)(=O)c1ccc(-c2nc3ccccn3c2Nc2ccc(F)cc2)cc1 | – | 100
COc1ccc(-c2cc(=O)c3c(O)cc(O[C@@H]4O[C@H](CO)[C@@H](O)[C@H](O)[C@H]4O)cc3o2)cc1O | absorbance | 973
O=C1Nc2ccccc2/C1=C/c1cn(-c2nc(N3CCOCC3)nc(N3CCOCC3)n2)c2ccccc12 | – | 1000
CS(=O)(=O)c1ccc(-n2cc(/C=N/N=c3\[nH]c(-c4ccc(Br)cc4)cs3)c(-c3ccc(Br)cc3)n2)cc1 | – | 5820
CC1=NN(c2cccc(Cl)c2)C(=O)/C1=C\c1cn(-c2nc(N3CCOCC3)nc(N3CCOCC3)n2)c2ccccc12 | – | 20
COc1ccc(Nc2c(-c3ccc(S(C)(=O)=O)cc3)nc3c(C)cccn23)cc1 | – | 80
O=C1/C(=C\c2cn(-c3nc(N4CCOCC4)nc(N4CCOCC4)n3)c3ccccc23)c2ccccc2N1c1c(Cl)cccc1Cl | – | 400
Cc1cccn2c(Nc3ccccc3)c(-c3ccc(S(C)(=O)=O)cc3)nc12 | – | 80
O=Cc1cn(-c2nc(Cl)nc(N3CCOCC3)n2)c2ccccc12 | – | 10000
COc1ccc(Nc2c(-c3ccc(S(C)(=O)=O)cc3)nc3ccccn23)cc1 | – | 390
O=C1Nc2ccccc2/C1=C/c1cn(-c2nc(N3CCCC3)nc(N3CCOCC3)n2)c2ccccc12 | – | 8000

Compound | method | IC50 [nM]
COc1ccc(-c2nn(-c3ccc(S(C)(=O)=O)cc3)cc2C=N/N=c2\[nH]c(-c3ccc([N+](=O)[O-])cc3)cs2)cc1 | – | 8830
CC(=O)c1cccc(/N=N/c2cc(/C=C/C(=O)O)ccc2O)c1 | – | > 100000
O=C1/C(=C\c2cn(-c3nc(N4CCCCC4)nc(N4CCOCC4)n3)c3ccccc23)c2ccccc2N1c1c(Cl)cccc1Cl | – | 1000
NS(=O)(=O)c1ccc(-c2ncc(Cl)cc2-c2nc3ccccc3s2)cc1 | absorbance | 210
CCn1c(-c2nc3ccc(C(=O)N4CCCC(N)C4)cc3n2C)cc2ccccc21 (centres unmarked) | – | > 100000
CS(=O)(=O)c1ccc(-c2nc3ccccn3c2Nc2ccc(Cl)cc2)cc1 | – | 70
C=C[C@@]1(C)C=C2CC[C@@H]3[C@](C)(CCC[C@@]3(C)C(=O)O)[C@H]2CC1 | absorbance | 18500
CC(C)Cc1ccc(-c2nn(-c3ccc(S(C)(=O)=O)cc3)cc2/C=N\N=C2/NC(=O)CS2)cc1 | – | 756
Cc1ccn2c(Nc3ccc(Cl)cc3)c(-c3ccc(S(C)(=O)=O)cc3)nc2c1 | – | 80
CC(C)Cc1ccc(-c2nn(-c3ccc(S(C)(=O)=O)cc3)cc2/C=N/N=c2\[nH]c(-c3ccc(Br)cc3)cs2)cc1 | – | 3010
O=Cc1cn(-c2nc(N3CCCCC3)nc(N3CCOCC3)n2)c2ccccc12 | – | 700
CC(=O)c1ccc(N=Nc2c(C(=O)O)cc(O)c(O)c2O)cc1 | – | 6110
Cc1cccc2nc(-c3ccc(S(C)(=O)=O)cc3)c(Nc3ccc(Cl)cc3)n12 | – | 80
CCOC(=O)c1cc(O)c(O)c(O)c1 | – | 13400
CC(=O)c1ccc(/N=N/c2cc(/C=C/C(=O)O)ccc2O)cc1 | – | > 100000
NS(=O)(=O)c1ccc(-c2ncccc2-c2nc3ccccc3s2)cc1 | absorbance | 690
